Measurements taken from ChEMBL document CHEMBL1221252, “Novel 1H-pyrrolo[2,3-c]pyridines as acid pump antagonists (APAs)” (Bioorg Med Chem Lett, 2010).

Columns and labels:
[1] = Inhibition of pig gastric H(+)/K(+) ATPase; type: tissue-based, Sus scrofa, Stomach
Outline: (§1)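 Ion-leaky gastric membrane vesicles enriched in H+/K+-ATPase, prepared from pig stomach. Lyophilized vesicles in 5 mM PIPES/Tris pH 6.1 preincubated 5 min with compound, then buffer with or without K+ added. ATP substrate added, 30 min at 37 °C. Stopped with colorimetric reagent; Pi read at 620 nm. Activity taken as K+-stimulated Pi production (with minus without K+); IC50 from % inhibition by Litchfield–Wilcoxon.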

Sus scrofa [2] = organism: Sus scrofa; experiment: Inhibition of pig gastric H(+)/K(+) ATPase at 4 uM; type: tissue-based; settings: Stomach; outline: as §1
Sus scrofa [3] = organism: Sus scrofa; experiment: Inhibition of pig gastric H(+)/K(+) ATPase at 1 uM; type: tissue-based; settings: Stomach; outline: as §1

SMILES | IC50 [1] | inhibition (Sus scrofa [2]) | also measured
CNC(=O)c1cc2c(C)c(C)n(Cc3ccccc3)c2c(OCc2ccc(F)cc2)n1 |  |  | inhibition (Sus scrofa [3]): 39.4%
Cc1[nH]c2c(OCc3ccccc3)nccc2c1C |  | 50.9% | 
Cc1c(C)n(CC2CC2)c2c(OCc3ccc(F)cc3)nccc12 | 181 nM |  | 
Cc1c(C)n(CC(C)C)c2c(OCc3ccc(F)cc3)nccc12 | 196 nM |  | 
Cc1c(C)n(CC(C)C)c2c(OCc3ccc(Cl)cc3)nccc12 | 205 nM |  | 
Cc1c(C)n(CC2OCCO2)c2c(OCc3ccc(F)cc3)nccc12 | 173 nM |  | 
Cc1[nH]c2c(OCc3ccccc3F)nccc2c1C |  | 32.1% | 
Cc1c(C)n(Cc2ccccc2)c2c(OCc3ccc(F)cc3)nc(C(=O)N3CCOCC3)cc12 | 29 nM |  | 
Cc1c(C)n(Cc2ccccc2)c2c(OCc3ccc(Cl)cc3)nccc12 | 187 nM |  | 
CCCn1c(C)c(C)c2ccnc(OCc3ccc(F)cc3)c21 | 302 nM |  | 
Cc1c(C)n(Cc2ccccc2)c2c(OCc3ccc(F)cc3)nc(C(=O)N(C)C)cc12 | 28 nM |  | 
Cc1[nH]c2c(OCc3ccc(F)cc3)nccc2c1C |  | 60.3% | 

Further lines, with some results ahead:

IC50 [1] | inhibition (Sus scrofa [2]) | SMILES | also measured
738 nM |  | Cc1c(C)n(Cc2ccccc2)c2c(OCc3ccc(F)cc3)nc(C(=O)NC3CC3)cc12 | 
 | 78.4% | C=CCn1c(C)c(C)c2cc(C(=O)NC)nc(OCc3ccc(F)cc3)c21 | 
 | 80.3% | C=CCn1c(C)c(C)c2cc(C(N)=O)nc(OCc3ccc(F)cc3)c21 | 
 | 16.1% | Cc1c(C)n(Cc2ccccc2)c2c(OCc3ccc(F)cc3)nc(C(N)=O)cc12 | 
125 nM |  | C=CCn1c(C)c(C)c2ccnc(OCc3ccc(F)cc3)c21 | 
408 nM |  | C=CCn1c(C)c(C)c2cc(C(=O)NC3CC3)nc(OCc3ccc(F)cc3)c21 | 
735 nM |  | C=CCn1c(C)c(C)c2cc(C(=O)Nc3ccncc3)nc(OCc3ccc(F)cc3)c21 | 
